Measured values: ChEMBL document CHEMBL3244078, “Synthesis and antihypertensive activity of novel 3-hydrazino-5-phenyl-1,2,4-triazines” (J Med Chem, 1979)
Calls of active or inactive are those of the source. The calls are words filed in the database; no cut-off is given here.

Key:
Rattus norvegicus [1] = assay: Antihypertensive activity in spontaneously hypertensive rat assessed as drop in mean systolic blood pressure at 100 mg/kg, po after 4 hrs by tail cuff method relative to vehicle-treated control; type: functional, Artery
Rattus norvegicus [2] = assay: Antihypertensive activity in spontaneously hypertensive rat assessed as drop in mean systolic blood pressure at 100 mg/kg, po after 24 hrs by tail cuff method relative to vehicle-treated control; type: functional, Artery
Rattus norvegicus [3] = assay: Antihypertensive activity in spontaneously hypertensive rat assessed as drop in mean systolic blood pressure at 100 mg/kg, po followed by second dosing at 24 hrs measured after 28 hrs by tail cuff method relative to vehicle-treated control; type: functional, Artery
Rattus norvegicus [4] = assay: Antihypertensive activity in spontaneously hypertensive rat assessed as drop in mean systolic blood pressure at 100 mg/kg, po followed by second dosing at 24 hrs measured after 48 hrs by tail cuff method relative to vehicle-treated control; type: functional, Artery
[5] = Toxicity in ip dosed CF-1 mouse after 48 hrs; conditions: in vivo
Rattus norvegicus [6] = assay: Antihypertensive activity in spontaneously hypertensive rat assessed as drop in mean systolic blood pressure at 30 mg/kg, po after 4 hrs by tail cuff method relative to vehicle-treated control; type: functional, Artery
Method in brief: (§1)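 Dose-response run of the primary SHR protocol: rats aged 12–16 weeks, systolic BP of 170 mmHg or greater, five per dose. Oral doses of 100, 30, 10 and 3 mg/kg in 0.25% methylcellulose, redosed immediately after the 24-h reading. Tail-cuff systolic BP read predose and at 4, 24, 28 and 48 h. Mean drop from predose; Student's t test, p < 0.05.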

Rattus norvegicus [7] = assay: Antihypertensive activity in spontaneously hypertensive rat assessed as drop in mean systolic blood pressure at 30 mg/kg, po after 24 hrs by tail cuff method relative to vehicle-treated control; type: functional, Artery; method in brief: as §1
Rattus norvegicus [8] = assay: Antihypertensive activity in spontaneously hypertensive rat assessed as drop in mean systolic blood pressure at 30 mg/kg, po followed by second dosing at 24 hrs measured after 28 hrs by tail cuff method relative to vehicle-treated control; type: functional, Artery; method in brief: as §1
Rattus norvegicus [9] = assay: Antihypertensive activity in spontaneously hypertensive rat assessed as drop in mean systolic blood pressure at 30 mg/kg, po followed by second dosing at 24 hrs measured after 48 hrs by tail cuff method relative to vehicle-treated control; type: functional, Artery; method in brief: as §1
Rattus norvegicus [10] = assay: Antihypertensive activity in spontaneously hypertensive rat assessed as drop in mean systolic blood pressure at 10 mg/kg, po after 4 hrs by tail cuff method relative to vehicle-treated control; type: functional, Artery; method in brief: as §1
Rattus norvegicus [11] = assay: Antihypertensive activity in spontaneously hypertensive rat assessed as drop in mean systolic blood pressure at 10 mg/kg, po after 24 hrs by tail cuff method relative to vehicle-treated control; type: functional, Artery; method in brief: as §1
Rattus norvegicus [12] = assay: Antihypertensive activity in spontaneously hypertensive rat assessed as drop in mean systolic blood pressure at 10 mg/kg, po followed by second dosing at 24 hrs measured after 28 hrs by tail cuff method relative to vehicle-treated control; type: functional, Artery; method in brief: as §1
Rattus norvegicus [13] = assay: Antihypertensive activity in spontaneously hypertensive rat assessed as drop in mean systolic blood pressure at 10 mg/kg, po followed by second dosing at 24 hrs measured after 48 hrs by tail cuff method relative to vehicle-treated control; type: functional, Artery; method in brief: as §1
Rattus norvegicus [14] = assay: Antihypertensive activity in spontaneously hypertensive rat assessed as mean heart rate at 100 mg/kg, po after 4 hrs by tail cuff method relative to vehicle-treated control; type: functional
Method in brief: (§2)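 Heart rate by biotachometer in the SHR dose-response protocol: five rats per dose, oral doses of 100, 30, 10 and 3 mg/kg in 0.25% methylcellulose, second dose right after the 24-h reading. Mean heart rate recorded predose and at 4, 24, 28 and 48 h.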

Rattus norvegicus [15] = assay: Antihypertensive activity in spontaneously hypertensive rat assessed as mean heart rate at 100 mg/kg, po after 24 hrs by tail cuff method relative to vehicle-treated control; type: functional; method in brief: as §2
Rattus norvegicus [16] = assay: Antihypertensive activity in spontaneously hypertensive rat assessed as mean heart rate at 100 mg/kg, po followed by second dosing at 24 hrs measured after 28 hrs by tail cuff method relative to vehicle-treated control; type: functional; method in brief: as §2
Rattus norvegicus [17] = assay: Antihypertensive activity in spontaneously hypertensive rat assessed as mean heart rate at 100 mg/kg, po followed by second dosing at 24 hrs measured after 48 hrs by tail cuff method relative to vehicle-treated control; type: functional; method in brief: as §2
Rattus norvegicus [18] = assay: Antihypertensive activity in spontaneously hypertensive rat assessed as mean heart rate at 30 mg/kg, po after 4 hrs by tail cuff method relative to vehicle-treated control; type: functional; method in brief: as §2
Rattus norvegicus [19] = assay: Antihypertensive activity in spontaneously hypertensive rat assessed as mean heart rate at 30 mg/kg, po after 24 hrs by tail cuff method relative to vehicle-treated control; type: functional; method in brief: as §2
Rattus norvegicus [20] = assay: Antihypertensive activity in spontaneously hypertensive rat assessed as mean heart rate at 30 mg/kg, po followed by second dosing at 24 hrs measured after 28 hrs by tail cuff method relative to vehicle-treated control; type: functional; method in brief: as §2
Rattus norvegicus [21] = assay: Antihypertensive activity in spontaneously hypertensive rat assessed as mean heart rate at 30 mg/kg, po followed by second dosing at 24 hrs measured after 48 hrs by tail cuff method relative to vehicle-treated control; type: functional; method in brief: as §2
Rattus norvegicus [22] = assay: Antihypertensive activity in spontaneously hypertensive rat assessed as mean heart rate at 10 mg/kg, po after 4 hrs by tail cuff method relative to vehicle-treated control; type: functional; method in brief: as §2
Rattus norvegicus [23] = assay: Antihypertensive activity in spontaneously hypertensive rat assessed as mean heart rate at 10 mg/kg, po after 24 hrs by tail cuff method relative to vehicle-treated control; type: functional; method in brief: as §2
Rattus norvegicus [24] = assay: Antihypertensive activity in spontaneously hypertensive rat assessed as mean heart rate at 10 mg/kg, po followed by second dosing at 24 hrs measured after 28 hrs by tail cuff method relative to vehicle-treated control; type: functional; method in brief: as §2
Rattus norvegicus [25] = assay: Antihypertensive activity in spontaneously hypertensive rat assessed as mean heart rate at 10 mg/kg, po followed by second dosing at 24 hrs measured after 48 hrs by tail cuff method relative to vehicle-treated control; type: functional; method in brief: as §2
Rattus norvegicus [26] = assay: Antihypertensive activity in spontaneously hypertensive rat assessed as mean heart rate at 3 mg/kg, po after 4 hrs by tail cuff method relative to vehicle-treated control; type: functional; method in brief: as §2
Rattus norvegicus [27] = assay: Antihypertensive activity in spontaneously hypertensive rat assessed as mean heart rate at 3 mg/kg, po after 24 hrs by tail cuff method relative to vehicle-treated control; type: functional; method in brief: as §2
Rattus norvegicus [28] = assay: Antihypertensive activity in spontaneously hypertensive rat assessed as mean heart rate at 3 mg/kg, po followed by second dosing at 24 hrs measured after 28 hrs by tail cuff method relative to vehicle-treated control; type: functional; method in brief: as §2
Rattus norvegicus [29] = assay: Antihypertensive activity in spontaneously hypertensive rat assessed as mean heart rate at 3 mg/kg, po followed by second dosing at 24 hrs measured after 48 hrs by tail cuff method relative to vehicle-treated control; type: functional; method in brief: as §2
Rattus norvegicus [30] = assay: Antihypertensive activity in spontaneously hypertensive rat assessed as drop in mean systolic blood pressure at 50 mg/kg, po after 4 hrs by tail cuff method relative to vehicle-treated control; type: functional, Artery
Method in brief: (§3)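 Spontaneously hypertensive rats aged 12–16 weeks with systolic BP of 170 mmHg or greater, in groups of five. Dosed po as a solution or suspension in 0.25% methylcellulose at 5 mL/kg, with a second dose right after the 24-h reading. Tail-cuff systolic BP (capacitance transducer) was read predose as control, then at 4, 24, 28 and 48 h. Mean drop from predose; Student's t test, p < 0.05.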

Rattus norvegicus [31] = assay: Antihypertensive activity in spontaneously hypertensive rat assessed as drop in mean systolic blood pressure at 50 mg/kg, po after 24 hrs by tail cuff method relative to vehicle-treated control; type: functional, Artery; method in brief: as §3
Rattus norvegicus [32] = assay: Antihypertensive activity in spontaneously hypertensive rat assessed as drop in mean systolic blood pressure at 50 mg/kg, po followed by second dosing at 24 hrs measured after 28 hrs by tail cuff method relative to vehicle-treated control; type: functional, Artery; method in brief: as §3
Rattus norvegicus [33] = assay: Antihypertensive activity in spontaneously hypertensive rat assessed as drop in mean systolic blood pressure at 50 mg/kg, po followed by second dosing at 24 hrs measured after 48 hrs by tail cuff method relative to vehicle-treated control; type: functional, Artery; method in brief: as §3

SMILES | Activity (Rattus norvegicus [1]) | Activity (Rattus norvegicus [2]) | Activity (Rattus norvegicus [3]) | LD50 at 48 h [5] | Activity (Rattus norvegicus [6]) | Activity (Rattus norvegicus [7]) | Activity (Rattus norvegicus [8]) | Activity (Rattus norvegicus [9]) | Activity (Rattus norvegicus [18]) | Activity (Rattus norvegicus [19]) | Activity (Rattus norvegicus [20]) | Activity (Rattus norvegicus [21]) | Activity (Rattus norvegicus [22]) | Activity (Rattus norvegicus [23]) | Activity (Rattus norvegicus [24]) | Activity (Rattus norvegicus [25]) | Activity (Rattus norvegicus [26]) | Activity (Rattus norvegicus [27]) | Activity (Rattus norvegicus [28]) | Activity (Rattus norvegicus [29]) | other results
O=C(NNc1nncc(-c2ccc(Cl)c(Cl)c2)n1)C(F)(F)F | 30 mmHg | 29 mmHg | 35 mmHg | > 300 mg/kg | 18 mmHg | 18 mmHg | 18 mmHg | 16 mmHg | 444 bpm | 438 bpm | 435 bpm | 426 bpm | 412 bpm | 438 bpm | 448 bpm | 400 bpm | 430 bpm | 424 bpm | 428 bpm | 424 bpm | Activity (Rattus norvegicus [4]): 25 mmHg; Activity (Rattus norvegicus [10]): 16 mmHg; Activity (Rattus norvegicus [11]): 12 mmHg; Activity (Rattus norvegicus [12]): 17 mmHg; Activity (Rattus norvegicus [13]): 15 mmHg; Activity (Rattus norvegicus [14]): 472 bpm; Activity (Rattus norvegicus [15]): 462 bpm; Activity (Rattus norvegicus [16]): 438 bpm; Activity (Rattus norvegicus [17]): 438 bpm
NNc1nncc(-c2ccccc2)n1 | – | – | – | 56 mg/kg | – | – | – | – | – | – | – | – | – | – | – | – | – | – | – | – | Activity (Rattus norvegicus [30]): 30 mmHg; Activity (Rattus norvegicus [31]): 43 mmHg; Activity (Rattus norvegicus [32]): 58 mmHg; Activity (Rattus norvegicus [33]): 60 mmHg
Br.NCC(=O)NNc1nncc(-c2ccccc2)n1.O | – | – | – | 75 mg/kg | – | – | – | – | – | – | – | – | – | – | – | – | – | – | – | – | Activity (Rattus norvegicus [30]): 41 mmHg; Activity (Rattus norvegicus [31]): 35 mmHg; Activity (Rattus norvegicus [32]): 105 mmHg; Activity (Rattus norvegicus [33]): 91 mmHg
CC(=O)NNc1nncc(-c2cccc(Cl)c2)n1 | 20 mmHg | 23 mmHg | 50 mmHg | > 300 mg/kg | 16 mmHg | 14 mmHg | 19 mmHg | 19 mmHg | 400 bpm | 438 bpm | 460 bpm | 462 bpm | 458 bpm | 460 bpm | 448 bpm | 448 bpm | 422 bpm | 430 bpm | 436 bpm | 442 bpm | Activity (Rattus norvegicus [4]): 55 mmHg; Activity (Rattus norvegicus [10]; Artery): inactive; Activity (Rattus norvegicus [11]; Artery): inactive; Activity (Rattus norvegicus [12]; Artery): inactive; Activity (Rattus norvegicus [13]; Artery): inactive; Activity (Rattus norvegicus [14]): 478 bpm; Activity (Rattus norvegicus [15]): 482 bpm; Activity (Rattus norvegicus [16]): 482 bpm; Activity (Rattus norvegicus [17]): 490 bpm
Cl.O.O=C(NNc1nncc(-c2ccccc2)n1)C12CC3CC(CC(C3)C1)C2 | 42 mmHg | 70 mmHg | 46 mmHg | > 300 mg/kg | 20 mmHg | 12 mmHg | 18 mmHg | 11 mmHg | 410 bpm | 412 bpm | 380 bpm | 392 bpm | 468 bpm | 446 bpm | 428 bpm | 422 bpm | 445 bpm | 420 bpm | 418 bpm | 426 bpm | Activity (Rattus norvegicus [4]): 35 mmHg; Activity (Rattus norvegicus [10]; Artery): inactive; Activity (Rattus norvegicus [11]; Artery): inactive; Activity (Rattus norvegicus [12]; Artery): inactive; Activity (Rattus norvegicus [13]; Artery): inactive; Activity (Rattus norvegicus [14]): 446 bpm; Activity (Rattus norvegicus [15]): 428 bpm; Activity (Rattus norvegicus [16]): 442 bpm; Activity (Rattus norvegicus [17]): 458 bpm
NNc1nncc2ccccc12 [HYDRALAZINE] | – | – | – | 100 mg/kg | 88 mmHg | 60 mmHg | 47 mmHg | 14 mmHg | 492 bpm | 480 bpm | 496 bpm | 448 bpm | 504 bpm | 468 bpm | 428 bpm | 448 bpm | 448 bpm | 392 bpm | 444 bpm | 432 bpm | Activity (Rattus norvegicus [10]): 60 mmHg; Activity (Rattus norvegicus [11]): 38 mmHg; Activity (Rattus norvegicus [12]): 10 mmHg; Activity (Rattus norvegicus [13]): 10 mmHg
